Laboratory results as given in ChEMBL document CHEMBL5712911, “A homogeneous bioluminescent immunoassay to probe cellular signaling pathway regulation” (Commun Biol, 2020).
Activity calls are given as the source filed them. The rule behind the calls is not given here.

Tests used:
MCF7 [1] = experiment: Inhibition of PI3K in human MCF7 cells assessed as reduction in insulin-induced AKT S473 phosphorylation at 20 uM preincubated for 1 hr followed by insulin stimulation and measured after 10 mins by NanoBiT cell-based immunoassay; details: time 70.0 min
Outline: (§1)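 MCF-7 cells, 50,000/well, were held overnight without serum. They were pretreated 1 h with 20 µM inhibitor, then given insulin (1 µM, 10 min). After 20 min digitonin lysis with protease/phosphatase inhibitors, AKT S473 phosphorylation (20) or total AKT (1) was read by NanoBiT immunoassay (antibody mix 90 min, 23 °C; Nano-Glo luminescence). Means ± S.E.M., n = 3 technical replicates.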

[2] = Effect on total AKT expression in human MCF7 cells at 20 uM measured after 1 hr by NanoBiT cell-based immunoassay; format: toxicity; details: mcf7, 1 h; outline: as §1
MCF7 [3] = experiment: Inhibition of PI3K in human MCF7 cells assessed as reduction in insulin-induced AKT S473 phosphorylation preincubated for 1 hr followed by insulin stimulation and measured after 10 mins by NanoBiT cell-based immunoassay; details: time 70.0 min
Outline: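 For this dose–response, serum-starved MCF-7 cells (50,000/well, overnight without serum) were pretreated 1 h with a concentration series of inhibitor, then stimulated with insulin (1 µM, 10 min). p-AKT S473 was measured by NanoBiT immunoassay: digitonin lysis 20 min, primary pair plus NanoBiT secondaries 90 min at 23 °C, Nano-Glo luminescence. IC50 was derived from the titration.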

MCF7 [4] = experiment: Inhibition of PI3K in human MCF7 cells assessed as reduction in IGF1-induced AKT S473 phosphorylation preincubated for 1 hr followed by IGF1 stimulation and measured after 10 mins by NanoBiT cell-based immunoassay; details: time 70.0 min
MCF7 [5] = experiment: Inhibition of PI3K in human MCF7 cells assessed as reduction in insulin-induced AKT T308 phosphorylation preincubated for 1 hr followed by insulin stimulation and measured after 10 mins by NanoBiT cell-based immunoassay; details: time 70.0 min
[6] = target: T1, Retinoblastoma-associated protein (Homo sapiens) (UniProt P06400); experiment: Inhibition of RB protein in human MCF7 cells assessed as reduction in 17beta-estradiol-induced Rb phosphorylation at Ser807/811 residue by NanoBiT cell-based immunoassay
T1 sequence (whole entry): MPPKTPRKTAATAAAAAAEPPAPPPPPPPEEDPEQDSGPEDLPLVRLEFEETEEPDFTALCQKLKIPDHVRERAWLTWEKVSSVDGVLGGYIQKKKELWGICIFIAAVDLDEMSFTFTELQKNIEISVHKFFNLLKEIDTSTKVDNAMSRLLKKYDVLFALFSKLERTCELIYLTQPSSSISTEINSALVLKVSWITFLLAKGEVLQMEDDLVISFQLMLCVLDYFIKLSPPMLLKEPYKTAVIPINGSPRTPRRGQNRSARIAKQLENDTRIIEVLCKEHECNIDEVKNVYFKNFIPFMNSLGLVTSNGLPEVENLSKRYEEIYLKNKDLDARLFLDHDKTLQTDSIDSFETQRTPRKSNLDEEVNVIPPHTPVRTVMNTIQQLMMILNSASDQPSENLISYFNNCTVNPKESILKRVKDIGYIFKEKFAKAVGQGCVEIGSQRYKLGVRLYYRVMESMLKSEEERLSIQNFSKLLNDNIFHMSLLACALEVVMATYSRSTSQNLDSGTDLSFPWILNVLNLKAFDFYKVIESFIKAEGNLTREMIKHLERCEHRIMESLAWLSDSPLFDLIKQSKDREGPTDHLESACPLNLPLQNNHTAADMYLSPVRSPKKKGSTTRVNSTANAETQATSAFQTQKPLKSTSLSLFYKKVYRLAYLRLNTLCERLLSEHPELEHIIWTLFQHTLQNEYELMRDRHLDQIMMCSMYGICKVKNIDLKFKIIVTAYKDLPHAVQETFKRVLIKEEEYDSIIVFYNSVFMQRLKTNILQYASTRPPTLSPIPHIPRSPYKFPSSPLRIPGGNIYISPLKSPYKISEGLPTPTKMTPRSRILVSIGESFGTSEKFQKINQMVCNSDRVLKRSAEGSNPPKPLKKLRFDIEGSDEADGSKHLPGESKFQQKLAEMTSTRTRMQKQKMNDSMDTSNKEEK

[7] = target: T1, Retinoblastoma-associated protein (Homo sapiens); experiment: Inhibition of RB protein in human MCF7 cells assessed as reduction in 17beta-estradiol-induced Rb phosphorylation at Ser780 residue by NanoBiT cell-based immunoassay
[8] = target: T1, Retinoblastoma-associated protein (Homo sapiens); experiment: Inhibition of RB protein in human MCF7 cells assessed as reduction in EGF-induced Rb phosphorylation at Ser807/811 residue by NanoBiT cell-based immunoassay
[9] = target: T1, Retinoblastoma-associated protein (Homo sapiens); experiment: Inhibition of RB protein in human MCF7 cells assessed as reduction in EGF-induced Rb phosphorylation at Ser780 residue by NanoBiT cell-based immunoassay
[10] = target: T2, Catenin beta-1 (Homo sapiens) (UniProt P35222); experiment: Induction of beta-catenin degradation in Wnt3a-stimulated HEK293 cells by NanoBiT cell-based immunoassay
T2 sequence (whole entry): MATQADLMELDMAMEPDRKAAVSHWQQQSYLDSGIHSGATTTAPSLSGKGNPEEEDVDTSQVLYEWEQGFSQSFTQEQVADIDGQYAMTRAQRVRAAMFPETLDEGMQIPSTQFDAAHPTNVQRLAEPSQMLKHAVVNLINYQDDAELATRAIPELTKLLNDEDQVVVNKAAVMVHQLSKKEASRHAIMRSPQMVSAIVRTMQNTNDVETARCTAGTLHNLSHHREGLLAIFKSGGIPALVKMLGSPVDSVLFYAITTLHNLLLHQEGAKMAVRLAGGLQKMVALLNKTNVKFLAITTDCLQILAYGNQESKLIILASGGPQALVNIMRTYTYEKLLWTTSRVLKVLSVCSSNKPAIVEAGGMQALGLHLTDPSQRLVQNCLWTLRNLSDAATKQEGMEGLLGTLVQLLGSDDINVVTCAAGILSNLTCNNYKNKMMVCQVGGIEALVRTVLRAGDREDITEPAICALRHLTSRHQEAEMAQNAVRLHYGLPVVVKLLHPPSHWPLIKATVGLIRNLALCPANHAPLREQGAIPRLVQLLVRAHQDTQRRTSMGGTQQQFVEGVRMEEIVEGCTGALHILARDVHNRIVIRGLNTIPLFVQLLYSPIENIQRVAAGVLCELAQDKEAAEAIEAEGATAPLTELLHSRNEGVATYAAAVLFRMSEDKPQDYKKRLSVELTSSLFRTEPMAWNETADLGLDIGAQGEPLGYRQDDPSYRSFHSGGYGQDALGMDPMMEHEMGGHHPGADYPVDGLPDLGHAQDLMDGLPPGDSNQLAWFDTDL

[11] = Effect on total STAT3 expression in human A-431 cells at 1 uM measured after 1 hr by NanoBiT cell-based immunoassay; format: toxicity; details: a-431, 1 h
Outline: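 A431 cells, 50,000/well, were kept overnight in serum-free medium. […] Total STAT3 was measured by NanoBiT immunoassay after 20 min digitonin lysis (antibody mix 90 min, 23 °C; Nano-Glo luminescence). Means ± S.E.M., n = 3 technical replicates.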

MCF7 [12] = experiment: Inhibition of IKK in human MCF7 cells assessed as reduction in TNFalpha-induced IkappaBalpha phosphorylation at serine 32 residue at 10 uM preincubated for 1 hr followed by TNFalpha-stimulation and measured after 10 mins by NanoBiT cell-based immunoassay; details: time 70.0 min
MCF7 [13] = experiment: Inhibition of IKK in human MCF7 cells assessed as reduction in TNFalpha-induced total IkappaBalpha expression at 10 uM preincubated for 1 hr followed by TNFalpha-stimulation and measured after 10 mins by NanoBiT cell-based immunoassay; details: time 70.0 min
MCF7 [14] = experiment: Inhibition of IKK in human MCF7 cells assessed as reduction in TNFalpha-induced p65 phosphorylation at serine 536 residue at 10 uM preincubated for 1 hr followed by TNFalpha-stimulation and measured after 10 mins by NanoBiT cell-based immunoassay; details: time 70.0 min
MCF7 [15] = experiment: Inhibition of IKK in human MCF7 cells assessed as effect on TNFalpha-induced p65 expression at 10 uM preincubated for 1 hr followed by TNFalpha-stimulation and measured after 10 mins by NanoBiT cell-based immunoassay; details: time 70.0 min
MCF7 [16] = experiment: Inhibition of IKK in human MCF7 cells assessed as reduction in TNFalpha-induced IkappaBalpha degradation preincubated for 1 hr followed by TNFalpha-stimulation and measured after 30 mins by NanoBiT cell-based immunoassay; details: time 1.5 hrs
Outline: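 MCF-7 cells (50,000/well, seeded overnight) were preincubated 1 h with graded inhibitor concentrations, then stimulated with TNFα (50 ng per ml, 30 min). Digitonin lysis was followed by NanoBiT total IκBα immunoassay: a rabbit/mouse primary pair plus SmBiT/LgBiT-labelled secondaries for 90 min at 23 °C, then Nano-Glo substrate and luminescence read. IC50 was taken from the dose–response.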

HeLa [17] = experiment: Inhibition of IKK in human HeLa cells assessed as reduction in TNFalpha-induced IkappaBalpha phosphorylation at serine 32 residue preincubated for 1 hr followed by TNFalpha-stimulation and measured after 10 mins by NanoBiT cell-based immunoassay; details: time 70.0 min
Ramos [18] = experiment: Inhibition of IKK in human Ramos cells assessed as reduction in TNFalpha-induced IkappaBalpha phosphorylation at serine 32 residue preincubated for 1 hr followed by TNFalpha-stimulation and measured after 10 mins by NanoBiT cell-based immunoassay; details: time 70.0 min
[19] = tested on: Primary mammary epithelial cell; experiment: Inhibition of IKK in human primary mammary epithelial cells assessed as reduction in TNFalpha-induced IkappaBalpha phosphorylation at serine 32 residue preincubated for 1 hr followed by TNFalpha-stimulation and measured after 10 mins by NanoBiT cell-based immunoassay; details: time 70.0 min
HeLa [20] = experiment: Inhibition of IKK in human HeLa cells assessed as reduction in IL-1beta-induced IkappaBalpha phosphorylation at serine 32 residue preincubated for 1 hr followed by IL-1beta-stimulation and measured after 10 mins by NanoBiT cell-based immunoassay; details: time 70.0 min
Ramos [21] = experiment: Inhibition of IKK in human Ramos cells assessed as reduction in IL-1beta-induced IkappaBalpha phosphorylation at serine 32 residue preincubated for 1 hr followed by IL-1beta-stimulation and measured after 10 mins by NanoBiT cell-based immunoassay; details: time 70.0 min
[22] = tested on: Primary mammary epithelial cell; experiment: Inhibition of IKK in human primary mammary epithelial cells assessed as reduction in IL-1beta-induced IkappaBalpha phosphorylation at serine 32 residue preincubated for 1 hr followed by IL-1beta-stimulation and measured after 10 mins by NanoBiT cell-based immunoassay; details: time 70.0 min
MCF7 [23] = experiment: Inhibition of IKK in human MCF7 cells assessed as reduction in IL-1beta-induced IkappaBalpha phosphorylation at serine 32 residue preincubated for 1 hr followed by IL-1beta-stimulation and measured after 10 mins by NanoBiT cell-based immunoassay; details: dose 10.0 µM, time 70.0 min
MCF7 [24] = experiment: Inhibition of IKK in human MCF7 cells assessed as reduction in IL-1beta-induced p65 phosphorylation at serine 536 residue preincubated for 1 hr followed by IL-1beta-stimulation and measured after 10 mins by NanoBiT cell-based immunoassay; details: time 70.0 min
[25] = target: Small ribosomal subunit protein eS6 (Homo sapiens) (UniProt P62753); experiment: Inhibition of S6 ribosomal protein in HEK293 cells assessed as reduction in insulin-induced S6 phosphorylation at Ser235/236 residue by NanoBiT cell-based immunoassay
[26] = target: Small ribosomal subunit protein eS6 (Homo sapiens) (UniProt P62753); experiment: Inhibition of S6 ribosomal protein in HEK293 cells assessed as reduction in insulin-induced S6 phosphorylation at Ser240/244 residue by NanoBiT cell-based immunoassay
[27] = target: Small ribosomal subunit protein eS6 (Homo sapiens) (UniProt P62753); experiment: Inhibition of S6 ribosomal protein in HEK293 cells assessed as reduction in serum-induced S6 phosphorylation at Ser235/236 residue by NanoBiT cell-based immunoassay
[28] = target: Small ribosomal subunit protein eS6 (Homo sapiens) (UniProt P62753); experiment: Inhibition of S6 ribosomal protein in HEK293 cells assessed as reduction in serum-induced S6 phosphorylation at Ser240/244 residue by NanoBiT cell-based immunoassay
[29] = target: Eukaryotic translation initiation factor 4E-binding protein 1 (Homo sapiens) (UniProt Q13541); experiment: Inhibition of 4E-BP1 in HEK293 cells assessed as reduction in insulin-induced 4E-BP1 phosphorylation at Ser65 residue by NanoBiT cell-based immunoassay
Sequence of Eukaryotic translation initiation factor 4E-binding protein 1 (Homo sapiens) (Q13541 whole entry): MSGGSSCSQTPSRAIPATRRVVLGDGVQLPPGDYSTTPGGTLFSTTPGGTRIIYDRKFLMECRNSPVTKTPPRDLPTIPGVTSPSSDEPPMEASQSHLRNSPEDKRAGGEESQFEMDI

[30] = target: Eukaryotic translation initiation factor 4E-binding protein 1 (Homo sapiens) (UniProt Q13541); experiment: Inhibition of 4E-BP1 in human MCF7 cells assessed as reduction in insulin-induced 4E-BP1 phosphorylation at Ser65 residue by NanoBiT cell-based immunoassay

O=c1cc(N2CCOCC2)oc2c(-c3ccccc3)cccc12 [LY-294002]
inhibition (MCF7 [1]): Active | Activity [2]: Non-Toxic | inhibition (MCF7 [3]): Dose-Dependent Effect | inhibition (MCF7 [4]): Active | inhibition (MCF7 [5]): Active

CC(=O)c1c(C)c2cnc(Nc3ccc(N4CCNCC4)cn3)nc2n(C2CCCC2)c1=O
inhibition [6]: Active | inhibition [7]: Active | inhibition [8]: Active | inhibition [9]: Active

O=C1Nc2ccccc2C12OCC1(CO2)COC2(OC1)C(=O)Nc1ccccc12 (centres undefined)
Activity [10]: Active

N#CC[C@H](C1CCCC1)n1cc(-c2ncnc3[nH]ccc23)cn1 [RUXOLITINIB]
Activity [11]: Non-Toxic

O=C(c1ccc(Nc2nccc(-c3cc4ccccc4s3)n2)cc1)N1CCC(N2CCCC2)CC1
inhibition (MCF7 [12]): Active | inhibition (MCF7 [13]): Active | inhibition (MCF7 [14]): Active | inhibition (MCF7 [15]): inactive | inhibition (MCF7 [16]): Dose-Dependent Effect | inhibition (HeLa [17]): Active | inhibition (Ramos [18]): Active | inhibition [19]: Active | inhibition (HeLa [20]): Active | inhibition (Ramos [21]): Active | inhibition [22]: Active | inhibition (MCF7 [23]): Active | inhibition (MCF7 [24]): Active

CO[C@H]1C[C@@H]2CC[C@@H](C)[C@@](O)(O2)C(=O)C(=O)N2CCCC[C@H]2C(=O)O[C@H]([C@H](C)C[C@@H]2CC[C@@H](O)[C@H](OC)C2)CC(=O)[C@H](C)/C=C(\C)[C@@H](O)[C@@H](OC)C(=O)[C@H](C)C[C@H](C)/C=C/C=C/C=C/1C
inhibition [25]: Active | inhibition [26]: Active | inhibition [27]: Active | inhibition [28]: Active | inhibition [29]: Active | inhibition [30]: Active

CCN(CC)C(=O)c1ccc(Nc2nc(OCC3CCCCC3)c3nc[nH]c3n2)cc1
inhibition [6]: Active | inhibition [7]: Active | inhibition [8]: Active | inhibition [9]: Active
